The values below come from ChEMBL document CHEMBL2021843, “Small peptide inhibitors of acetyl-peptide hydrolase having an uncommon mechanism of inhibition and a stable bent conformation” (J Med Chem, 2012).

pIC50, pKi: −log10 of the molar value. Calls of active or inactive are those of the source. The calls are words filed in the database; no cut-off is given here. Where only a bound is given, the exact number is not on record here.

For assay [1], the system named is HeLa. The assay is described as follows: Proapoptotic activity in human HeLa cells assessed as caspase 3-mediated hydrolysis of Ac-DEVD-AMC at 30 uM after 24 hrs by fluorimetry relative to untreated control. The format is functional. The method in brief:
(§1)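 Caspase 3 activity was measured fluorimetrically with a kit after 24 h exposure of HeLa or A375 cells to compound. It was expressed as fold increase over untreated culture. Data come from triplicate analyses in three experiments, given as means ± SD.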

Assay [2] concerns HeLa. The assay can be described thus: Proapoptotic activity in human HeLa cells assessed as caspase 3-mediated hydrolysis of Ac-DEVD-AMC at 50 uM after 24 hrs by fluorimetry relative to untreated control. The format is functional. In short, it runs like this:
as §1

In assay [3] the test system is HeLa. The assay can be described thus: Cytotoxicity against human HeLa cells assessed as LDH production at 100 uM after 24 hrs by spectrophotometry. The format is functional. In short, it runs like this:
(§2)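 LDH release into culture medium after 24 h exposure of HeLa or A375 cells to peptide (50, 100, 150 μM). Medium from untreated cultures served as control, and medium from cells exposed to 1% Triton X-100 served as the 100% release positive control. Data are means ± SD.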

The test system of assay [4] is HeLa. The assay can be described thus: Cytotoxicity against human HeLa cells assessed as LDH production after 24 hrs by spectrophotometry. Type of assay: functional, cell-based. In short, it runs like this:
as §2

The target in assay [5] is T1, Acylamino-acid-releasing enzyme (Sus scrofa) (UniProt P19205).
T1 sequence (whole entry): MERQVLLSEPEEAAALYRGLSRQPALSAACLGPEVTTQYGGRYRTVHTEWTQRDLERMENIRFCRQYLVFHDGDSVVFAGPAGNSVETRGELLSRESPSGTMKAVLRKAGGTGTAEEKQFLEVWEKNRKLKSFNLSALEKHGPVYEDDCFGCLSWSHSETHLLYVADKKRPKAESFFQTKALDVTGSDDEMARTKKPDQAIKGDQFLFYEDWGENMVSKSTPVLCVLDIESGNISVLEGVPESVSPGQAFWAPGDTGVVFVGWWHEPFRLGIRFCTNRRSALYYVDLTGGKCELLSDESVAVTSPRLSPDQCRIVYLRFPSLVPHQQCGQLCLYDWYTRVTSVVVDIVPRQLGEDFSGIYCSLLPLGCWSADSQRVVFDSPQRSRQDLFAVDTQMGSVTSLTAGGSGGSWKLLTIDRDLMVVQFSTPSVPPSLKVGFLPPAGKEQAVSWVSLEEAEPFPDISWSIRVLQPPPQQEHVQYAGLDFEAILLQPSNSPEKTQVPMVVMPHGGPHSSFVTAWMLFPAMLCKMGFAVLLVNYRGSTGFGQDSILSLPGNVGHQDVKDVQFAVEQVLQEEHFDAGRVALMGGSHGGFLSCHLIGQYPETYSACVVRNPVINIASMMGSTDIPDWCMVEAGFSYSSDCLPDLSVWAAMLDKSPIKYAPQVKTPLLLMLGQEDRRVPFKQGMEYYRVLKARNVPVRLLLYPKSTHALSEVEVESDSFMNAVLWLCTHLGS
The assay is described as follows: (§3) Inhibition of pig APEH using acetyl-Ala-pNA as substrate incubated for 2 mins prior to substrate addition by spectrophotometry.

Assay [6] concerns the target T2, Acylamino-acid-releasing enzyme (Sus scrofa, UniProt P19205).
T2 sequence (P19205 whole entry): T1 sequence (whole entry)
The assay is described as §3.

A short description of assay [7]: Inhibition of chymotrypsin incubated for 30 mins prior to substrate addition by spectrophotometry. The method in brief: (§4)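 Panel of proteases tested up to a maximal 1000 μM inhibitor, each at its own pH: carboxypeptidase Y pH 7.0; chymotrypsin, elastase and trypsin pH 8.0; subtilisin and proteinase K pH 7.5. IC50 and maximal % inhibition were recorded.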
Assay [8] is described as follows: Inhibition of elastase incubated for 30 mins prior to substrate addition by spectrophotometry. In short, it runs like this: as §4
Assay [9] can be described thus: Inhibition of trypsin incubated for 30 mins prior to substrate addition by spectrophotometry. In short, it runs like this: as §4
Assay [10] in a line: Inhibition of carboxypeptidase Y incubated for 30 mins prior to substrate addition by spectrophotometry. In short, it runs like this: as §4
The nature of assay [11]: Inhibition of subtilisin incubated for 30 mins prior to substrate addition by spectrophotometry. In short, it runs like this:
as §4

Assay [12] in a line: Inhibition of proteinase K incubated for 30 mins prior to substrate addition by spectrophotometry. In short, it runs like this: as §4
A short description of assay [13]: Inhibition of chymotrypsin at 1 mM incubated for 30 mins prior to substrate addition by spectrophotometry. In short, it runs like this:
as §4

The nature of assay [14]: Inhibition of elastase at 1 mM incubated for 30 mins prior to substrate addition by spectrophotometry. The method in brief:
as §4

A short description of assay [15]: Inhibition of trypsin at 1 mM incubated for 30 mins prior to substrate addition by spectrophotometry. The method in brief:
as §4

The nature of assay [16]: Inhibition of carboxypeptidase Y at 1 mM incubated for 30 mins prior to substrate addition by spectrophotometry. In short, it runs like this: as §4
Assay [17] can be described thus: Inhibition of subtilisin at 1 mM incubated for 30 mins prior to substrate addition by spectrophotometry. In short, it runs like this:
as §4

The nature of assay [18]: Inhibition of proteinase K at 1 mM incubated for 30 mins prior to substrate addition by spectrophotometry. The method in brief: as §4
Assay [19] addresses T3, Acylamino-acid-releasing enzyme (Homo sapiens) (UniProt P13798).
T3 sequence (whole entry): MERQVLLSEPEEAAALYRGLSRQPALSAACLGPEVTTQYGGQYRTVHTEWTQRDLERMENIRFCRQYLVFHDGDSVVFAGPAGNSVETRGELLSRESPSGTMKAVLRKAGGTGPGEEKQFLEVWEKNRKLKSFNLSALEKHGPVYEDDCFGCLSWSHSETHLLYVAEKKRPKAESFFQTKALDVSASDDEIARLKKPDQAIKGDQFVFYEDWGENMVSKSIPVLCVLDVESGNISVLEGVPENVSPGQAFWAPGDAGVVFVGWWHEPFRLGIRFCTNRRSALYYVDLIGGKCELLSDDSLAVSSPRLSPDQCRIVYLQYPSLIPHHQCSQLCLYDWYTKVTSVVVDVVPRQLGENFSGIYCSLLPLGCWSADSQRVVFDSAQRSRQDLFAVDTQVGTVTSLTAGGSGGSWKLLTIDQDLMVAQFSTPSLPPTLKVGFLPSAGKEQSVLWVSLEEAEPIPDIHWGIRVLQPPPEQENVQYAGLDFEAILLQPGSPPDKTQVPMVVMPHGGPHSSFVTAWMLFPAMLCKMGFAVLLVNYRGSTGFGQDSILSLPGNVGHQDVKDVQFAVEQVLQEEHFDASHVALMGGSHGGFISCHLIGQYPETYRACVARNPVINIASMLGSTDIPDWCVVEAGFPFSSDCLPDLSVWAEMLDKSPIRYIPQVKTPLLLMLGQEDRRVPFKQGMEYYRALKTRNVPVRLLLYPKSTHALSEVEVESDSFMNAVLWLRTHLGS
The assay is described as follows: Inhibition of APEH in human HeLa cells after 24 hrs. Type of assay: cell-based. The method in brief: (§5)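 Melanoma A375 and cervical HeLa cells were exposed for 24 h to peptide at 50, 100 or 150 μM. Data are means ± SD.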

The target in assay [20] is T3, Acylamino-acid-releasing enzyme (Homo sapiens). The assay is described as follows: Inhibition of APEH in human A375 cells after 24 hrs. Type of assay: cell-based. The settings on record: A-375. The method in brief:
as §5

For assay [21] the target is unchanged. The assay can be described thus: Inhibition of APEH in human HeLa cells at 150 uM after 24 hrs. Type of assay: cell-based. The method in brief:
as §5

For assay [22] the target is unchanged. The assay can be described thus: Inhibition of APEH in human A375 cells at 150 uM after 24 hrs. Type of assay: cell-based. The settings on record: A-375. The method in brief:
as §5

In assay [23] the test system is HeLa. The assay can be described thus: Proapoptotic activity in human HeLa cells assessed as caspase 3-mediated hydrolysis of Ac-DEVD-AMC at 100 uM after 24 hrs by fluorimetry. Type of assay: functional, cell-based. In short, it runs like this:
as §1

Assay [24] deals with HeLa. The assay can be described thus: Proapoptotic activity in human HeLa cells assessed as caspase 3-mediated hydrolysis of Ac-DEVD-AMC at 150 uM after 24 hrs by fluorimetry. Type of assay: functional, cell-based. In short, it runs like this: as §1
Assay [25] relates to A-375. The assay can be described thus: Proapoptotic activity in human A375 cells assessed as caspase 3-mediated hydrolysis of Ac-DEVD-AMC at 100 uM after 24 hrs by fluorimetry. Type of assay: functional, cell-based. The method in brief: as §1
Assay [26] has as its system HeLa. The assay can be described thus: Cytotoxicity against human HeLa cells assessed as LDH production at 50 to 150 uM after 24 hrs by spectrophotometry. Type of assay: functional, cell-based. In short, it runs like this:
as §2

The subject of assay [27] is A-375. The assay can be described thus: Cytotoxicity against human A375 cells assessed as LDH production at 50 to 150 uM after 24 hrs by spectrophotometry. Type of assay: functional, cell-based. In short, it runs like this:
as §2

Assay [28] relates to A-375. The assay is described as follows: Proapoptotic activity in human A375 cells assessed as caspase 3-mediated hydrolysis of Ac-DEVD-AMC at 150 uM after 24 hrs by fluorimetry. Type of assay: functional, cell-based. The method in brief: as §1
Assay [29] concerns the target T1, Acylamino-acid-releasing enzyme (Sus scrofa). The conditions noted are these: 150 uM.
The target is the same in assay [30]. The conditions noted are these: 1 mM.
Assay [31] has the same target. The conditions noted are these: 50 to 100 uM.
For assay [32] the target is unchanged. The settings on record: 50 uM.

Consider `CC[C@@H](C)[C@@H](O)[C@H](C)C(=O)[C@H](C)/C=C(\C)C[C@H](C)[C@@H]1OC(=O)[C@H]1CC` [EBELACTONE B], for which the “fold change (FC)” value in the assay on HeLa [1] and with HeLa [2] was 5 each time. In addition, the Activity with HeLa [3] was 28%; with HeLa [4], “Dose-dependent effect”.
`CSCC[C@@H](NC(=O)[C@@H](CC(C)C)NC(=O)C(F)(F)F)C(=O)N1CCC[C@@H]1C(=O)N[C@H](CC(=O)O)C(N)=O`: the outcome with HeLa [4] was inactive.
One may read the inhibition as the drop in the measured response relative to a control, in per cent. For the compound `CSCC[C@@H](NC(=O)[C@@H](CC(C)C)NC(C)=O)C(=O)N1CCC[C@@H]1C(=O)N[C@H](Cc1cnc[nH]1)C(N)=O`, the inhibition entry in assay [5] was “inactive”.
A word on the pIC50: it is the negative decadic logarithm of the IC50, by convention in mol/L. By pKi is commonly meant −log10 of the Ki, conventionally taken in molar units. The low end stands for a large Ki, the high end for a small Ki. For `CSCC[C@@H](NC(=O)[C@@H](CC(C)C)NC(=O)C(F)(F)F)C(=O)N1CCC[C@@H]1C(=O)N[C@H](Cc1cnc[nH]1)C(N)=O`, the pIC50 is 4.01 in assay [6]; less than 3.00 in assay [7]; less than 3.00 in assay [8]; less than 3.00 in [9]; 3.68 in [10]; less than 3.00 in assay [11]. The compound further gave a negative logarithm of the IC50 (pIC50) in [12] of less than 3.00. In assay [6], the pKi was 4.62. In addition, the Imax in assay [13] was less than 1%; in assay [14], less than 1%; in [15], less than 1%; in [16] it was 30%; in assay [17] it was less than 1%; in [18], less than 1%. Moreover, the Imax in [21] amounted to 80%; in [22], 50%; in assay [29], 72%; in assay [30], 72%. Also, the outcome with HeLa [4], in the assay on HeLa [26] and in the assay with A-375 [27] was inactive. Moreover, the inhibition result in assay [19] is “Dose-dependent effect”; in assay [20] it was “Dose-dependent effect”; in assay [32], greater than 25%. For the same compound, the outcome in the assay with HeLa [23], in the assay with HeLa [24], in the assay with A-375 [25] and in the assay with A-375 [28] was Active. Also, the inhibition result in assay [31] is “Active”.
Consider `CSCC[C@@H](NC(=O)[C@H](N)CC(C)C)C(=O)N1CCC[C@@H]1C(=O)N[C@H](Cc1cnc[nH]1)C(N)=O`, for which the inhibition result in assay [5] is “inactive”.
